Data taken from ChEMBL document CHEMBL5058577, “EUbOPEN Chemogenomics Library 2 (Multiplex)” (2022).

System: HEK-293T
Experiment: Multiplex assay against HEK293T
Type: toxicity, cell-based
Settings: human
Outline: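 Hoechst33342, BioTracker Green Microtubule Cytoskeleton Dye, MitoTracker Red and Annexin V Alexa Fluor 680 were added to live cells at seeding, and imaging on a CQ1 microscope at 37°C and 5% CO2 followed compound addition. Gating by CellPathfinder machine learning separated cells into Hoechst high-intensity objects or normal cells, then normal cells into healthy, pyknosed or fragmented nuclei, then pyknosed cells into mitotic or apoptotic. Per cents of healthy-nucleus cells are reported for the tubulin, mitochondrial-mass and membrane-permeability phenotypes.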

[1] = 12 h, 1 µM, compound concentration 1 uM, replicate 1
[2] = 12 h, 1 µM, compound concentration 1 uM, replicate 2
[3] = 12 h, 10 µM, compound concentration 10 uM, replicate 1
[4] = 12 h, 10 µM, compound concentration 10 uM, replicate 2
[5] = 24 h, 1 µM, compound concentration 1 uM, replicate 1
[6] = 24 h, 1 µM, compound concentration 1 uM, replicate 2
[7] = 24 h, 10 µM, compound concentration 10 uM, replicate 1
[8] = 24 h, 10 µM, compound concentration 10 uM, replicate 2
[9] = 48 h, 1 µM, compound concentration 1 uM, replicate 1
[10] = 48 h, 1 µM, compound concentration 1 uM, replicate 2
[11] = 48 h, 10 µM, compound concentration 10 uM, replicate 1
[12] = 48 h, 10 µM, compound concentration 10 uM, replicate 2

## CC1(COc2ccc3c(c2)ncn3-c2ccc3cccc(N4CCC(N)CC4)c3n2)COC1 [CRENOLANIB]
[1]
  Population Apoptotic (%): 58%
  Population Fragmented Nuclei (%): 14%
  Population Healthy Nuclei (%): 79%
  Population Hoechst High Intensity Objects (%): 3%
  Population Membrane Permeable-Phenotype (%): 2%
  Population Mitochondria Different-Phenotype (%): 23%
  Population Mitotic Cells (%): 41%
  Population Normal (%): 96%
  Population Pyknosed Nuclei (%): 6%
  Population Tubulin-Different-Phenotype (%): 46%
  Total Cell Count: 412
[2]
  Population Apoptotic (%): 34%
  Population Fragmented Nuclei (%): 10%
  Population Healthy Nuclei (%): 80%
  Population Hoechst High Intensity Objects (%): 6%
  Population Membrane Permeable-Phenotype (%): 1%
  Population Mitochondria Different-Phenotype (%): 51%
  Population Mitotic Cells (%): 65%
  Population Normal (%): 93%
  Population Pyknosed Nuclei (%): 8%
  Population Tubulin-Different-Phenotype (%): 51%
  Total Cell Count: 332
[3]
  Population Apoptotic (%): 69%
  Population Fragmented Nuclei (%): 67%
  Population Healthy Nuclei (%): 13%
  Population Hoechst High Intensity Objects (%): 67%
  Population Membrane Permeable-Phenotype (%): 0%
  Population Mitochondria Different-Phenotype (%): 84%
  Population Mitotic Cells (%): 30%
  Population Normal (%): 32%
  Population Pyknosed Nuclei (%): 18%
  Population Tubulin-Different-Phenotype (%): 68%
  Total Cell Count: 423
[4]
  Population Apoptotic (%): 55%
  Population Fragmented Nuclei (%): 64%
  Population Healthy Nuclei (%): 17%
  Population Hoechst High Intensity Objects (%): 69%
  Population Mitochondria Different-Phenotype (%): 90%
  Population Mitotic Cells (%): 45%
  Population Normal (%): 30%
  Population Pyknosed Nuclei (%): 17%
  Population Tubulin-Different-Phenotype (%): 50%
  Total Cell Count: 376
[5]
  Population Apoptotic (%): 29%
  Population Fragmented Nuclei (%): 20%
  Population Healthy Nuclei (%): 66%
  Population Hoechst High Intensity Objects (%): 2%
  Population Membrane Permeable-Phenotype (%): 2%
  Population Mitochondria Different-Phenotype (%): 22%
  Population Mitotic Cells (%): 70%
  Population Normal (%): 97%
  Population Pyknosed Nuclei (%): 12%
  Population Tubulin-Different-Phenotype (%): 23%
  Total Cell Count: 547
[6]
  Population Apoptotic (%): 45%
  Population Fragmented Nuclei (%): 15%
  Population Healthy Nuclei (%): 73%
  Population Hoechst High Intensity Objects (%): 6%
  Population Membrane Permeable-Phenotype (%): 1%
  Population Mitochondria Different-Phenotype (%): 33%
  Population Mitotic Cells (%): 54%
  Population Normal (%): 93%
  Population Pyknosed Nuclei (%): 11%
  Population Tubulin-Different-Phenotype (%): 35%
  Total Cell Count: 415
[7]
  Population Apoptotic (%): 72%
  Population Fragmented Nuclei (%): 60%
  Population Healthy Nuclei (%): 16%
  Population Hoechst High Intensity Objects (%): 56%
  Population Membrane Permeable-Phenotype (%): 0%
  Population Mitochondria Different-Phenotype (%): 89%
  Population Mitotic Cells (%): 27%
  Population Normal (%): 43%
  Population Pyknosed Nuclei (%): 23%
  Population Tubulin-Different-Phenotype (%): 92%
  Total Cell Count: 394
[8]
  Population Fragmented Nuclei (%): 69%
  Population Healthy Nuclei (%): 15%
  Population Hoechst High Intensity Objects (%): 63%
  Population Mitochondria Different-Phenotype (%): 94%
  Population Normal (%): 36%
  Population Pyknosed Nuclei (%): 14%
  Population Tubulin-Different-Phenotype (%): 73%
  Total Cell Count: 334
[9]
  Population Apoptotic (%): 29%
  Population Fragmented Nuclei (%): 19%
  Population Healthy Nuclei (%): 72%
  Population Hoechst High Intensity Objects (%): 1%
  Population Membrane Permeable-Phenotype (%): 1%
  Population Mitochondria Different-Phenotype (%): 17%
  Population Mitotic Cells (%): 70%
  Population Normal (%): 98%
  Population Pyknosed Nuclei (%): 7%
  Population Tubulin-Different-Phenotype (%): 10%
  Total Cell Count: 844
[10]
  Population Apoptotic (%): 47%
  Population Fragmented Nuclei (%): 23%
  Population Healthy Nuclei (%): 70%
  Population Mitochondria Different-Phenotype (%): 21%
  Population Mitotic Cells (%): 52%
  Population Pyknosed Nuclei (%): 6%
  Population Tubulin-Different-Phenotype (%): 14%
  Total Cell Count: 639
[11]
  Population Apoptotic (%): 86%
  Population Fragmented Nuclei (%): 51%
  Population Healthy Nuclei (%): 17%
  Population Hoechst High Intensity Objects (%): 41%
  Population Membrane Permeable-Phenotype (%): 0%
  Population Mitochondria Different-Phenotype (%): 97%
  Population Mitotic Cells (%): 13%
  Population Normal (%): 59%
  Population Pyknosed Nuclei (%): 30%
  Population Tubulin-Different-Phenotype (%): 95%
  Total Cell Count: 400
[12]
  Population Apoptotic (%): 84%
  Population Fragmented Nuclei (%): 47%
  Population Healthy Nuclei (%): 22%
  Population Hoechst High Intensity Objects (%): 49%
  Population Mitochondria Different-Phenotype (%): 96%
  Population Mitotic Cells (%): 15%
  Population Normal (%): 50%
  Population Tubulin-Different-Phenotype (%): 96%
  Total Cell Count: 298

## C[C@@H]1C[C@H]2[C@@H]3CCC4=CC(=O)C=C[C@]4(C)[C@@]3(F)[C@@H](O)C[C@]2(C)[C@@]1(O)C(=O)CO [DEXAMETHASONE]
[1]
  Population Apoptotic (%): 37%
  Population Fragmented Nuclei (%): 8%
  Population Healthy Nuclei (%): 78%
  Population Hoechst High Intensity Objects (%): 2%
  Population Membrane Permeable-Phenotype (%): 1%
  Population Mitochondria Different-Phenotype (%): 45%
  Population Mitotic Cells (%): 62%
  Population Normal (%): 97%
  Population Pyknosed Nuclei (%): 12%
  Population Tubulin-Different-Phenotype (%): 24%
  Total Cell Count: 420
[2]
  Population Apoptotic (%): 53%
  Population Fragmented Nuclei (%): 7%
  Population Healthy Nuclei (%): 80%
  Population Hoechst High Intensity Objects (%): 8%
  Population Membrane Permeable-Phenotype (%): 0%
  Population Mitochondria Different-Phenotype (%): 62%
  Population Mitotic Cells (%): 46%
  Population Normal (%): 91%
  Population Tubulin-Different-Phenotype (%): 26%
  Total Cell Count: 372
[3]
  Population Apoptotic (%): 37%
  Population Fragmented Nuclei (%): 7%
  Population Healthy Nuclei (%): 79%
  Population Hoechst High Intensity Objects (%): 6%
  Population Membrane Permeable-Phenotype (%): 0%
  Population Mitochondria Different-Phenotype (%): 44%
  Population Mitotic Cells (%): 62%
  Population Normal (%): 93%
  Population Pyknosed Nuclei (%): 13%
  Population Tubulin-Different-Phenotype (%): 33%
  Total Cell Count: 374
[4]
  Population Apoptotic (%): 44%
  Population Fragmented Nuclei (%): 5%
  Population Healthy Nuclei (%): 81%
  Population Hoechst High Intensity Objects (%): 14%
  Population Mitochondria Different-Phenotype (%): 69%
  Population Mitotic Cells (%): 55%
  Population Normal (%): 85%
  Population Tubulin-Different-Phenotype (%): 39%
  Total Cell Count: 436
[5]
  Population Apoptotic (%): 31%
  Population Fragmented Nuclei (%): 9%
  Population Healthy Nuclei (%): 78%
  Population Hoechst High Intensity Objects (%): 4%
  Population Membrane Permeable-Phenotype (%): 0%
  Population Mitochondria Different-Phenotype (%): 30%
  Population Mitotic Cells (%): 68%
  Population Normal (%): 95%
  Population Pyknosed Nuclei (%): 12%
  Population Tubulin-Different-Phenotype (%): 17%
  Total Cell Count: 569
[6]
  Population Apoptotic (%): 42%
  Population Fragmented Nuclei (%): 12%
  Population Healthy Nuclei (%): 79%
  Population Hoechst High Intensity Objects (%): 7%
  Population Mitochondria Different-Phenotype (%): 45%
  Population Mitotic Cells (%): 57%
  Population Normal (%): 92%
  Population Pyknosed Nuclei (%): 8%
  Total Cell Count: 499
[7]
  Population Apoptotic (%): 36%
  Population Fragmented Nuclei (%): 8%
  Population Healthy Nuclei (%): 74%
  Population Hoechst High Intensity Objects (%): 6%
  Population Membrane Permeable-Phenotype (%): 0%
  Population Mitochondria Different-Phenotype (%): 30%
  Population Mitotic Cells (%): 63%
  Population Normal (%): 93%
  Population Pyknosed Nuclei (%): 16%
  Population Tubulin-Different-Phenotype (%): 29%
  Total Cell Count: 453
[8]
  Population Apoptotic (%): 44%
  Population Fragmented Nuclei (%): 9%
  Population Healthy Nuclei (%): 79%
  Population Hoechst High Intensity Objects (%): 15%
  Population Mitochondria Different-Phenotype (%): 43%
  Population Mitotic Cells (%): 56%
  Population Normal (%): 84%
  Population Pyknosed Nuclei (%): 11%
  Population Tubulin-Different-Phenotype (%): 22%
  Total Cell Count: 513
[9]
  Population Apoptotic (%): 30%
  Population Fragmented Nuclei (%): 15%
  Population Healthy Nuclei (%): 77%
  Population Hoechst High Intensity Objects (%): 1%
  Population Membrane Permeable-Phenotype (%): 1%
  Population Mitochondria Different-Phenotype (%): 18%
  Population Mitotic Cells (%): 69%
  Population Normal (%): 98%
  Population Pyknosed Nuclei (%): 7%
  Population Tubulin-Different-Phenotype (%): 12%
  Total Cell Count: 915
[10]
  Population Apoptotic (%): 27%
  Population Healthy Nuclei (%): 78%
  Population Hoechst High Intensity Objects (%): 3%
  Population Membrane Permeable-Phenotype (%): 0%
  Population Mitochondria Different-Phenotype (%): 27%
  Population Mitotic Cells (%): 72%
  Population Normal (%): 96%
  Population Pyknosed Nuclei (%): 6%
  Population Tubulin-Different-Phenotype (%): 15%
  Total Cell Count: 685
[11]
  Population Apoptotic (%): 25%
  Population Fragmented Nuclei (%): 15%
  Population Healthy Nuclei (%): 76%
  Population Hoechst High Intensity Objects (%): 3%
  Population Membrane Permeable-Phenotype (%): 0%
  Population Mitochondria Different-Phenotype (%): 18%
  Population Mitotic Cells (%): 75%
  Population Normal (%): 96%
  Population Pyknosed Nuclei (%): 7%
  Population Tubulin-Different-Phenotype (%): 14%
  Total Cell Count: 760
[12]
  Population Apoptotic (%): 50%
  Population Fragmented Nuclei (%): 16%
  Population Hoechst High Intensity Objects (%): 6%
  Population Mitochondria Different-Phenotype (%): 28%
  Population Mitotic Cells (%): 49%
  Population Normal (%): 93%
  Population Tubulin-Different-Phenotype (%): 19%
  Total Cell Count: 756
